Drawing on PubChem BioAssay AID504383 (The Scripps Research Institute Molecular Screening Center, 2011), this text covers activation for 34 compounds.

Values joined by “and” are separate entries in the source; they are usually repeats but may differ in a detail not shown here. Equal values may be shown once. In all, about 2,500 compounds went through this assay and about 1,200 (48%) were called active. The set was probably picked from earlier hits. Some of the results follow. Unmarked numbers belong to inactive results.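 How the source made its calls: active means mean activation above the low control average plus 3 SD, as set in the primary screen (cut at about 12% in these data); inactive means the rest.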

In the experiment the target is Troponin I, cardiac muscle (Homo sapiens) + Troponin T, cardiac muscle (Homo sapiens) + Troponin C, slow skeletal and cardiac muscles (Homo sapiens) (UniProt P19429+P45379+P63316). The experiment can be described thus: calcium sensitizers of cardiac thin filaments – biochemical, IANBD-TnC fluorescence, triplicate, confirmation (AID 504383).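 Further: 0% = DMSO at 0.472 mM calcium and 100% = DMSO at 2.9 mM calcium.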 The following applies: IANBD-labeled cardiac RTF, Ca2+ sensitivity fluorescence, at 7.2 µM, hits give high values, tested at EC20 calcium, 0.472 mM. In a few lines: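 material = labelled regulated thin filaments | probe or stimulus = Ca2+ 0.472 mM, EC20 level | dosing = single nominal compound dose of 7.2 µM | schedule = 15 min at 25 °C | signal = fluorescence intensity of labelled filaments | evaluation = fluorescence gain scaled between EC20 and EC100 calcium controls | benchmarks = low control EC20 calcium, high control EC100 calcium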
`CN(C)P(=O)(CCl)Nc1ccccc1` (centres undefined): the activation is 38.8% (active). As for `O=[N+]([O-])c1ccc(N2CCCCCC2)c2nonc12`, the figure is 31.9% (active); as for `C[C@]12CCC(=O)C=C1CC[C@@H]1[C@@H]2CC[C@]2(C)C(=O)CC[C@@H]12`, -0.04%. As for `O=C(O)C1=CC2c3ccccc3C1c1ccccc12`, the figure is 11.7% (active); as for `CN1CCN(c2ccc3c(c2)S(=O)(=O)c2ccccc2C3=O)CC1`, 2.45%; as for `CCOC(=O)C1CCCN(c2ccc([N+](=O)[O-])c3nonc23)C1` (centres undefined), 16.5% [scaled from EC20 to saturating calcium] (active). As for `O=C1NC(=S)SC1=Cc1ccc(N(CCCl)CCCl)cc1`, the figure is 0.25%. Regarding `CN1CCN(Cc2cn(C)c3ccccc23)CC1CCO` (centres undefined), the activation is 40.5% (active). As for `Cc1ccc(C)c(Cn2c(C(=O)O)c(C=O)c3ccccc32)c1`, the figure is 4.27%; as for `CCOCCCn1c(N)c(C(=O)Nc2sc3c(c2C(=O)OC)CCCC3)c2nc3ccccc3nc21`, 12.7% (active).

For the compound `O=c1cc(C(F)(F)F)c2cc3c4c(c2o1)CCCN4CCC3`, the activation is 67.7% (active).

Consider `CN1CCC2(CC1)C(C#N)=C(N)NC(S)=C2C#N`, for which the activation was 6.17% and 11.4%.

For the compound `CCOP(=O)(Cc1cc(C#N)oc1C)OCC`, the activation was 7.87%.

For the compound `CC(C)C[C@H]1C(=O)N2CCC[C@H]2[C@]2(O)O[C@](NC(=O)[C@@H]3C=C4c5cccc6[nH]cc(c56)C[C@H]4N(C)C3)(C(C)C)C(=O)N12`, the activation is 8.78%. Regarding `C#C[C@]1(O)CC[C@H]2[C@@H]3CCC4=Cc5nc6nc7ccccc7n6cc5C[C@]4(C)[C@H]3CC[C@@]21C`, the activation was 6.44%. As for `CCC1(C)OC(c2ccccc2)=C/C(=C/C=C2C(=O)NC(=O)NC2=O)O1` (centres undefined), the figure is 32.1% (active); as for `CC(C)n1c(=O)c(C=Nc2cccc([N+](=O)[O-])c2)c(O)n(CCc2ccccc2)c1=O`, 19.7% (active). The same measure for `CCOC(=O)c1cc(CC)sc1/N=C/c1c(O)[nH]c(=S)[nH]c1=O`: 8.76%. As for `O=[N+]([O-])c1ccc(N2CCCC2)c2ncccc12`, the figure is 38.3% (active).

With `COC(=O)C1=C(c2cccc(C#N)c2)C[C@@H]2CC[C@H]1N2C(=O)N1CCOCC1`, the activation is 14.3% (active). As for `CC(C)c1ccc(N2C(=O)NC(=O)/C(=C/C=C/c3ccco3)C2=O)cc1`, the figure is 7.28%; as for `CCN(CC)C(=O)c1ccc(NC(=O)COc2ccc([N+](=O)[O-])cc2Cl)cc1`, 4.48%. The same measure for `COC(=O)[C@H]1C[C@@H]1[C@H](NP(=O)(c1ccccc1)c1ccccc1)c1ccccc1`: -0.05%. As for `CCN1C[C@]2(CO)CC[C@H](OC)[C@@]34C5C[C@H]6[C@H](OC)C5[C@](O)(C[C@H]6OC)[C@@H](C(OC)C23)[C@@H]14` (some centres undefined), the figure is 15.5% (active); as for `C[C@]12CCC3C(CC[C@H]4C[C@@H](O)[C@H](O)C[C@]34C)C1CC[C@@H]2O` (some centres undefined), 24.5% (active); as for `Cc1cc2c(C(F)(F)F)cc(=O)oc2c2c1NCCC2`, 79.4% (active). For `COc1ccc(N=Nc2c(O)[nH]c(=S)[nH]c2=O)cc1`, the activation was 6.09%. As for `Nc1c2c(nc3ccccc13)CCN(Cc1ccccc1)C2`, the figure is 87.8% (active). The same measure for `CN1/C(=C\C=C2C(=O)NC(=O)NC2=O)C(C)(C)c2ccccc21`: 9.74%. The same measure for `Nc1ccc2nonc2c1[N+](=O)[O-]`: 6.77%; for `Cc1cc(Cl)nc(N)n1`: 96.2% (active); for `CCOC(=O)c1ccccc1C(=O)OCC`: 4170% (active). As for `CC1(C)OC(c2ccccc2)=C/C(=C/C=C2C(=O)NC(=O)NC2=O)O1`, the activation is 6.59%. As for `C=Cn1ccnc1P(=S)(c1nccn1C=C)c1nccn1C=C`, the activation is 23.4% (active).
